S100A4 inh HTS: S100A4-myosin IIA interaction inhibition. P26447. 360,000 compounds, 0.14% hits. S100A4/TAMRA-MyoIIA peptide fluorescence polarization. inhibition, % at 10.7 µM;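 active = mean inhibition of at least 70% across replicates, with every replicate also reaching that level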
Target sequence (P26447 whole entry, looked up): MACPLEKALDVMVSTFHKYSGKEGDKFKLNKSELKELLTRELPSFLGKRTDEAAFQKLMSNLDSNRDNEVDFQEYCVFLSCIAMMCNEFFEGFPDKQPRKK
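Test system – S100A4 monomer (human) · Compound – single-point compound testing · Schedule – 5 min incubation before reading · Probe or stimulus – TAMRA-labelled myosin IIA heavy-chain peptide probe, 5 nM · Benchmarks – neutral control DMSO, positive control TFP · Medium – Calcium-containing HEPES buffer, pH 7.2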
PGC1a acetyl inh: lowers PGC1a acetylation signal in U2OS cells. AlphaScreen anti-acetyl-lysine; with virally co-expressed GCN5 acetyltransferase. inhibition, % at 15.6 µM. 350,000 compounds, 0.17% hits;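 active = every replicate shows inhibition of at least 40%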
Cneo AK release: Cryptococcus neoformans lysis via adenylate kinase release; C. neoformans lysis, adenylate kinase release luminescence, 4 h; normalised: neutral wells 0, clomiphene wells 100; lysis activity, % at 15 µM; 360,000 compounds, 0.2% hits; AID 651654;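 active = mean lysis activity across replicates of at least 80%, whatever share of replicates individually reach that level; inactive = mean lysis activity below 80%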
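Assay system: log-phase C. neoformans yeast / Quantity: yeast cell density of 5 × 10^6 cells/mL / Medium: fresh YPD growth medium / Compound: single dose / Timing: static 4 h at 37 °C with compound, 1 h detection / Measured by: adenylate kinase release luminescence / Read-out: lysis from increased AK signal / Benchmarks: Clomiphene as positive lysis control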
Statin myotox sup: protects C2C12 myotubes from simvastatin toxicity. ATP luminescence, 48 h; scaled: DMSO 0, geranylgeraniol control 100. 330,000 compounds, 0.78% hits. rescue of ATP level, % at 7.49 µM;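 active = mean ATP rescue above about 67%, or every replicate alone reaching that limit, limit read from the data, passing the limit was not always enough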;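 note: myotubes were challenged with 10 µM simvastatin during compound exposure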
SIRT5 block: inhibitors of human sirtuin-5 desuccinylase. Q9NXA8. Purified SirT5, succinyl-peptide AMC, trypsin-coupled fluorescence. inhibition, % at 15 µM. 330,000 compounds, 1.1% hits. AID 652115; in the data active = inhibition above about 15%
Target sequence (Q9NXA8 whole entry, looked up): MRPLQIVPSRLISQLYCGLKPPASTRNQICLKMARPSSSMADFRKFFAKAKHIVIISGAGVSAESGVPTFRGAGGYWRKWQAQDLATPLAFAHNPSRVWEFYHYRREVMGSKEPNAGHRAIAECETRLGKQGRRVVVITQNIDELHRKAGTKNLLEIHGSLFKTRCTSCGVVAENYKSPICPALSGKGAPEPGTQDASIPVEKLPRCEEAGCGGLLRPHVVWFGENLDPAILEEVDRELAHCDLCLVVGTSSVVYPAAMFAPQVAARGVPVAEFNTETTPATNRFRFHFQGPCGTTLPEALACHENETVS
Ecoli rRNA inh: inhibitors of bacterial rRNA selective over humanized ribosomes. 350,000 compounds, 1.6% hits. GFP signal change (wild-type ribosome), % (test concentration not listed). AID 720706. E. coli WT GFP vs humanized-ribosome RFP mutants, fluorescence, 24 h; hits give low values; DMSO median 0, no signal -100;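 active = significant combined selectivity score with lowered wild-type GFP, culture density cut under 30%, mutant RFP and density less affected; inactive = any of these conditions unmet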
Hits are given with their value; . = inactive; / = not tested or not shown; ! = not active in a repeat. A selection: hits, their analogues and other compounds. The true share with any hit is near 3%.

SMILES | S100A4 inh HTS | PGC1a acetyl inh | Cneo AK release | Statin myotox sup | SIRT5 block | Ecoli rRNA inh
COc1ccc(CC(=O)O/N=C(\N)c2ccccc2)cc1OC | . | . | . | . | . | -22.1
C[C@@H]1CN([C@H](C)CO)C(=O)c2cccc(NS(=O)(=O)c3cccs3)c2O[C@@H]1CN(C)Cc1ccc(-c2ccccc2)cc1 | . | . | . | 70 | . | .
CCOC(=O)N1CCN(C(=O)c2cc(Cl)c(Cl)cc2C(=O)O)CC1 | . | 84 | / | / | . | .
CC(C)NC(=O)N(C)C[C@@H]1Oc2ccc(NS(C)(=O)=O)cc2CC(=O)N(C)C[C@H]1C | / | / | / | / | / | .
O=C(CN1CCC(C(O)(c2ccccc2)c2ccccc2)CC1)Nc1cc(Cl)ccc1Cl | . | . | . | 90 | . | .
O=C(COc1ccc(Cl)cc1Cl)Nc1ccc(CN2CCOCC2)cc1 | . | . | . | . | . | .
CC1CCN(C2=C(NS(=O)(=O)c3ccccc3)C(=O)c3ccccc3C2=O)CC1 | . | . | / | / | . | -23.9
Nc1ccc(C(CC(=O)O)n2cccc2)cc1 (stereo not drawn) | . | . | . | . | 21 | .
Cc1noc(C)c1NC(=O)Nc1ccc2c(c1)C(=O)N([C@H](C)CO)C[C@H](C)[C@@H](CN(C)Cc1ccc3c(c1)OCO3)O2 | . | . | . | . | . | .
O=C1[C@H](Cc2ccc(C(F)(F)F)cc2)CCn2cc(nn2)COC[C@@H]2CCCCN2C(=O)[C@H](Cc2ccc(C(F)(F)F)cc2)CCn2cc(nn2)COC[C@@H]2CCCCN12 | / | / | / | / | / | .
Cc1ccc(C(C[N+](=O)[O-])c2c(C)[nH]n(-c3ccccc3)c2=O)cc1 (stereo not drawn) | . | / | . | / | 26.0 | .
COc1cccc(-c2ccc3n(c2=O)C[C@H]2[C@H](CO)[C@@H](C(=O)NC4CCC4)N(S(C)(=O)=O)[C@@H]32)c1 | . | / | . | . | . | .
Cc1ccccc1CSc1[nH]c(=O)ncc1C | . | / | . | . | . | .
O=C(Cc1n[nH]c(=O)c2ccccc12)N1CCN(c2ccc(F)cc2)CC1 | . | . | / | / | / | .
Cc1cccc(C)c1OCc1n[nH]c(=S)n1-c1ccccc1 | . | / | . | . | / | -29
COCC(=O)N(C)C[C@H]1Oc2ncc(-c3cccc(OC)c3)cc2C(=O)N([C@@H](C)CO)C[C@H]1C | . | . | . | . | . | .
C[C@@H]1CN([C@@H](C)CO)C(=O)c2cc(NC(=O)Cc3ccccc3)ccc2O[C@@H](C)CCCCO[C@@H]1CN(C)Cc1ccc(C(=O)O)cc1 | . | . | . | / | . | .
O=C(Nc1ccccc1)OC1CCCCc2cccnc21 (stereo not drawn) | . | . | . | . | . | .
C[C@H](CO)N1C[C@H](C)[C@H](CN(C)Cc2ccc(Oc3ccccc3)cc2)Oc2ccc(NC(=O)CCCCCC(=O)Nc3ccccc3N)cc2CC1=O | . | . | . | . | 30 | .
CCN1CCN(C2=C(NS(=O)(=O)c3ccc(C)cc3)C(=O)c3ccccc3C2=O)CC1 | . | . | . | . | . | -18.5
CC(C)CN(CC(C)C)S(=O)(=O)N1CCC(C(=O)NCCc2ccc(Cl)cc2)CC1 | . | . | . | . | 16.1 | .
O=C(O)c1ccc(/C=N/Nc2nc3ccccc3[nH]2)cc1 | . | . | . | . | . | .
O=[N+]([O-])c1ccccc1/C=N/Nc1nc(N2CCCC2)nc(N2CCCC2)n1 | . | . | . | . | . | -12
O=C(CSc1nc2ccccc2[nH]1)c1ccc2c(c1)OCO2 | / | . | . | . | / | /
COc1ccccc1NC(=S)N(Cc1ccccn1)Cc1ccccc1Cl | . | / | . | . | . | .
SMILES | S100A4 inh HTS | PGC1a acetyl inh | Cneo AK release | Statin myotox sup | SIRT5 block | Ecoli rRNA inh
CCOc1ccc(N2C(=O)CC(N(C)Cc3ccccc3)C2=O)cc1 (stereo not drawn) | . | / | / | / | . | .
CO[C@H]1CN(C)C(=O)c2cc(NS(=O)(=O)c3ccc(C)cc3)ccc2OC[C@H](C)N(C)C[C@H]1C | . | . | 116 | . | . | .
CCN1C[C@@H]2[C@@H]3C(=O)N(Cc4ccccc4)C(=O)[C@@H]3[C@](Cc3ccccc3)(C1=O)N2C(=O)c1ccc(C)cc1 | . | / | . | . | 17 | .
C[C@@H]1CCCCO[C@@H](CN(C)Cc2ccccc2)[C@H](C)CN([C@@H](C)CO)C(=O)c2cc(NC(=O)Cc3ccccc3)ccc2O1 | . | . | . | / | . | .
O=C(CSc1ccccc1)NCc1ccccc1 | . | . | . | . | . | .
COc1ccc(O)c(C(=O)c2cnn(-c3ccccc3)c2)c1 | . | . | . | . | . | -26.7
CCN(CC)S(=O)(=O)c1cccc(C(=O)OC2CCOC2=O)c1 (stereo not drawn) | . | / | . | . | . | .
O=C(C[C@H]1C[C@H]2c3cc(NC(=O)Nc4ccccc4)ccc3O[C@H]2[C@@H](CO)O1)NCc1ccncc1 | . | . | . | . | 17.8 | .
O=C(O)/C=C\C(=O)Nc1ccccc1C(=O)N1CCN(c2ccc(Cl)cc2)CC1 | / | . | . | 88 | / | /
COCC(=O)Nc1ccc2c(c1)OC[C@H](C)N(C(=O)Cc1cccnc1)C[C@@H](C)[C@H](OC)CN(C)C2=O | . | . | / | / | . | .
Nc1nnnn1/N=C/c1ccccn1 | . | . | . | 83.4 | . | .
COc1ccc(CN2CCN(C(=O)c3cc(-c4cccnc4)nc4ccc(Cl)cc34)CC2)c(OC)c1OC | . | . | . | . | . | -23
C[C@@H]1CN([C@@H](C)CO)C(=O)Cc2cc(NS(=O)(=O)c3ccc(F)cc3)ccc2O[C@H]1CN(C)CC1CCCCC1 | . | . | . | . | 16 | .
COc1ccc(CN(C)C[C@@H]2OCCCC[C@H](C)Oc3ccc(NS(=O)(=O)c4cn(C)cn4)cc3C(=O)N([C@@H](C)CO)C[C@H]2C)cc1 | 110 | . | . | / | . | .
O=C(Nc1ccc2c(c1)[C@H]1C[C@H](CC(=O)N3CCCCC3)O[C@@H](CO)[C@H]1O2)NC1CCCC1 | . | . | . | . | . | .
COc1ccc(Cl)cc1NC(=O)CN(C)CC(=O)Nc1cccc(S(=O)(=O)N2CCCC2)c1 | . | / | . | . | . | .
CC[C@H]1C/C=C\C[C@@H](c2ccc(F)cc2)NC(=O)CCC(=O)N1 | / | / | / | / | / | .
Cc1onc(-c2ccccc2Cl)c1C(=O)N[C@@H](C)c1ccccc1 | . | . | . | . | . | -20.9
C[C@@H]1CCCCO[C@@H](CN(C)C(=O)Nc2ccc3c(c2)OCO3)[C@H](C)CN([C@H](C)CO)C(=O)c2cc(NS(=O)(=O)c3cn(C)cn3)ccc2O1 | . | . | . | / | . | .
